Test [1] deals with T1, Glutaminyl-peptide cyclotransferase (Homo sapiens, UniProt Q16769). As to the kind of experiment: Inhibition of human recombinant glutaminyl cyclase expressed in Escherichia coli at 100 uM using H-Gln-Gln-H substrate measured for 15 mins by spectrophotometry relative to control.
Target sequence in this assay (Q16769 29-361 limits assumed): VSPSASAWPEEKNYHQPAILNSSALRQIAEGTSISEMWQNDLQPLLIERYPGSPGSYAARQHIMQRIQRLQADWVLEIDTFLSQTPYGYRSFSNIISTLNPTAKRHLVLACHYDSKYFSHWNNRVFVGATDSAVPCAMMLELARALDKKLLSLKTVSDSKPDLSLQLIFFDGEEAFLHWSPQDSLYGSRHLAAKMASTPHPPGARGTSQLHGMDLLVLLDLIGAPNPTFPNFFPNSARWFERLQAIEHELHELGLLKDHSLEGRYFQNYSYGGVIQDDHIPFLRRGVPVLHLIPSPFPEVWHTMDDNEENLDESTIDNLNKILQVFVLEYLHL
For test [2], the target named is T1, Glutaminyl-peptide cyclotransferase. As to the kind of experiment: Inhibition of human recombinant glutaminyl cyclase expressed in Escherichia coli using H-Gln-Gln-H substrate measured for 15 mins by spectrophotometry. An outline of the steps: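 Recombinant hQC expressed in E. coli is tested in a glutamic acid dehydrogenase-coupled reaction: 0–4 mM H-Gln-Gln-H, 30 units/ml GDH, 0.5 mM NADH/H+, 15 mM α-ketoglutaric acid, 0.05 M Tris–HCl pH 8.0. Inhibitor is added at several concentrations with the enzyme to start the reaction, and A340 loss is read over 15 min. IC50 is read graphically from log concentration vs % inhibition. Triplicate.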
Target sequence in this assay (Q16769 whole entry): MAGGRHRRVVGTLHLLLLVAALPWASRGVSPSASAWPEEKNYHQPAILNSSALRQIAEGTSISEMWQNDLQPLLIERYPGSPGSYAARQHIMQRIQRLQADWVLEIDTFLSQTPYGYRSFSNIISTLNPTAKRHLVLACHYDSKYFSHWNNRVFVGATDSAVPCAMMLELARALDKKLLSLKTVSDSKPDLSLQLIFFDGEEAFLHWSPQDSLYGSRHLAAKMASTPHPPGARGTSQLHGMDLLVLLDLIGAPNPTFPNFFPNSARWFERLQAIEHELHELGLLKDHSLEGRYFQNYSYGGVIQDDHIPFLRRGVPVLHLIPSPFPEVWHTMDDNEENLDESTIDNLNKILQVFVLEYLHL

Molecules are shown by their SMILES. pIC50: −log10 of the molar value.

`COc1ccc(-c2cc(=O)c3ccc(O)cc3o2)cc1`: the inhibition in test [1] was determined as 75.2%.
Still for that read-out and setting: to `COc1ccc(-c2cc(=O)c3c(O)cc(O)cc3o2)c(OC)c1` belongs 71.7%.
On to `O=c1cc(-c2ccc(O)cc2)oc2cc(O)ccc12`, for which, in test [1], the inhibition was 71.8%. In addition, in test [2], the pIC50 is 4.34.
As to `O=c1cc(-c2ccc(O)cc2)oc2cc(O)cc(O)c12`, the inhibition in test [1] amounted to 75.2%.

The inhibition is the drop in the measured response relative to a control, in per cent. Broadly, the pIC50 is −log10 of the IC50, conventionally taken in molar units.
